Shown are actives, neighbours in structure and some others; about 2.3% of the full set was active somewhere.
Rtt109 HAT inh – C. albicans Rtt109 histone acetyltransferase inhibition; Q5AAJ8; purified Rtt109/Vps75, ThioGlo CoA-SH fluorescence, 4 h; inhibition, % at 34.9 µM; hit rate 0.16% among 330,000;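 active = inhibition of at least 50% in every replicate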
Target sequence (Q5AAJ8 whole entry, looked up): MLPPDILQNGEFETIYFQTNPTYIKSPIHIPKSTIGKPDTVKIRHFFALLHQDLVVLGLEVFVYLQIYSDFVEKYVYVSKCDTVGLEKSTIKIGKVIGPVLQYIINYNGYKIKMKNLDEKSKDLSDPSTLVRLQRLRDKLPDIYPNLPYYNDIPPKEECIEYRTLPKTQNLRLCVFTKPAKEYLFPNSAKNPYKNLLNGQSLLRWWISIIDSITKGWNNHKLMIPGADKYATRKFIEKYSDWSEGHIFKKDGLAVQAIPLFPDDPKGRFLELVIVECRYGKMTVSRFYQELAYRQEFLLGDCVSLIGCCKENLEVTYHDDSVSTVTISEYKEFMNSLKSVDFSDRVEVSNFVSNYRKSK
PfHsp90 yeast 2 – reduces growth (ATP signal) of yeast expressing P. falciparum Hsp90. AID 504621. S. cerevisiae expressing PfHsp90, BacTiter-Glo ATP, 48 h; yeast lacking PDR1 and PDR3 efflux regulators. hit rate 0.32% among 310,000. inhibition, % at 9.4 µM;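 active = every replicate shows inhibition above about 80%, whatever the replicate mean, limit read from the data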;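 note: 0% = DMSO neutral controls and 100% = 20 µM radicicol positive controls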
N-glyco inh – N-linked glycosylation inhibition; D54 ERlucT glycosylation luciferase reporter, 24 h; percent of 100 nM tunicamycin response; reporter increase, % at 12.5 µM; hit rate 0.23% among 360,000;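 active = mean luciferase reporter signal, scaled so untreated is 0 and the glycosylation-blocking control 100, at or above a set limit in every replicate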;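 note: luciferase carries N-glycosylation sites so blocking glycosylation raises the light; 0% = median of neutral control wells and 100% = median of 100 nM tunicamycin wells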
Arr AP2 block – inhibitors of human beta-arrestin and AP2 interaction; FITC-arrestin peptide / GST-AP2 beads, flow cytometry; AP2 beta2 appendage carries R879A mutation; inhibition, % at 10 µM; hit rate 0.31% among 340,000; AID 504490;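 active = inhibition above a set limit, near 3 SD of compounds lacking own fluorescence, cut at about 54% in these data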;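 note: plate controls were DMSO wells for no effect and 5 µM unlabelled arrestin peptide for full effect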
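System: GST-tagged AP2 beta2-adaptin appendage (R879A) on 4 µm glutathione beads / Reagent: FITC-arrestin peptide, 50 nM / Detection: HyperCyt-sampled flow cytometry, FL1 channel, ex 488/em 535 nm / Timing: 12 min plus 1 h, RT / Buffer or medium: PBS plus Tween 20 (0.05%) and BSA (0.1%)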
PAX8 reporter – inhibitors of PAX8 transcriptional activity in RMG-I cells; RMG-I TPO-luciferase reporter, SteadyGlo, 24 h; inhibition, % at 12.6 µM; hit rate 1.2% among 360,000;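 active = mean replicate inhibition at least 60% with every replicate also reaching 60%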;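 note: luciferase light reporting Pax8 driven TPO promoter activity; plate controls were median of neutral control wells for no effect and mitoxantrone controls for full effect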
HIV Env fusion – inhibitors of HIV Env-mediated cell fusion; inhibition, % at 12.3 µM; HeLa-JRFL Env/CEM21 cell fusion, luciferase; hit rate 1.1% among 360,000; AID 651610;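 active = mean replicate inhibition score of at least 50 and every replicate individually at or above 50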;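 note: 0% = plate neutral controls and 100% = maraviroc near 300 nM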
The depositor's hits bear a star; / = no result given; [ ] = another dose, or the depositor's remark.

SMILES	Rtt109 HAT inh	PfHsp90 yeast 2	N-glyco inh	Arr AP2 block	PAX8 reporter	HIV Env fusion
CC(C)COC(=O)N(C)C[C@@H]1OCc2ccccc2-c2c(n(C)c3ccccc23)C(=O)N([C@@H](C)CO)C[C@H]1C	/	/	/	/	14	23[16.7 µM]
Cc1c(Cl)cccc1NC(=O)Nc1ccccc1C(N)=O	0	-1	1	-1	-23	26
O=C(NCc1ccc2c(c1)OCO2)c1cccc(C(=O)NCc2ccc3c(c2)OCO3)c1	-14	21	-3	6	/	/
C[C@@H]1CCCCO[C@@H](CN(C)Cc2ccc(Cl)c(Cl)c2)[C@@H](C)CN([C@@H](C)CO)C(=O)c2cc(NC(=O)c3ccccc3)ccc2O1	/	/	/	/	66*	-15[16.7 µM]
CCCNC(=O)Nc1ccc2c(c1)C(=O)N(C)[C@@H]1CC[C@@H](CC(=O)OC)O[C@H]1CO2	/	/	/	/	-7	/
COc1ccccc1CC(NC(C)=O)C(=O)N1CCN(C(=O)c2cccs2)CC1 (stereo not drawn)	0	68	0	5	/	/
COc1ccc(C#Cc2cnc3c(c2)C(=O)N([C@H](C)CO)C[C@H](C)[C@H](CN(C)C(=O)CN(C)C)O3)cc1	/	/	/	/	/	8[16.7 µM]
N#CCC(CNc1ncc(C(F)(F)F)cc1Cl)OC(=O)c1ccc(Cl)cc1Cl (stereo not drawn)	-1	/	30*	12	/	/
C[C@@H]1CCCCO[C@@H](CN(C)Cc2ccncc2)[C@@H](C)CN([C@H](C)CO)C(=O)c2cc(NC(=O)NC3CCCCC3)ccc2O1	/	/	/	/	7	2[16.7 µM]
CCOC(=O)c1nc(Nc2ccc(Nc3ccccc3)cc2)c2ccccc2n1	14	-10	7	-9	22	13
Nc1cc(C(=O)OCC(=O)N2CCCC2=O)ccc1Cl	-3	/	2	30	-5	66*
CCOC(=O)c1ccc(NC(=O)CSc2nnc(CNc3ccc(C)cc3)n2C)cc1	2	-5	-1	-5	13	-85
Cc1noc(C)c1NC(=O)Nc1ccc2c(c1)C(=O)N([C@H](C)CO)C[C@@H](C)[C@@H](CN(C)C(=O)Nc1ccc3c(c1)OCO3)OCCCC[C@@H](C)O2	/	/	/	/	/	10[16.7 µM]
CC(C)C#Cc1ccc2c(c1)O[C@@H](CN(C)C(=O)c1cnccn1)[C@H](C)CN([C@H](C)CO)S2(=O)=O	/	/	/	/	/	-2[16.7 µM]
C[C@@H]1CNC(=O)c2c(C(=O)N3CCN(c4ccccc4)CC3)ncn21	/	/	/	/	13	89*
COc1cccc(C(=O)NNC(=O)CCC(=O)O)c1	54*	-18	0	18	7	7
Cc1ccc2sc(C)[n+](CCO)c2c1	104*	8	1	15	16	9
C[C@@H]1CCCCO[C@H](CN(C)Cc2ccc(Cl)c(Cl)c2)[C@H](C)CN([C@@H](C)CO)C(=O)c2cc(NC(=O)c3ccccc3)ccc2O1	/	/	/	/	22	-3[16.7 µM]
CCOc1ccccc1N(CC(=O)Nc1ccc(S(=O)(=O)N2CCOCC2)cc1)S(=O)(=O)c1ccc(Cl)cc1	10	-15	-2	7	62*	/
C[C@@H]1CN([C@@H](C)CO)C(=O)c2c(c3ccccc3n2C)-c2ccccc2CO[C@@H]1CN(C)Cc1cccc(C(F)(F)F)c1	/	/	/	/	56	/
COc1ccc(S(=O)(=O)Nc2ccc3c(c2)C(=O)N([C@H](C)CO)C[C@H](C)[C@@H](CN(C)C(=O)Cc2ccccc2)OCCCC[C@H](C)O3)cc1	/	/	/	/	5	-41[16.7 µM]
O=C(OCc1ccccc1)N(CCCCN(CCCNCc1ccccc1)C(=O)OCc1ccccc1)CCCNCc1ccccc1	3	-33	-21	-2	98*	2
Cc1ccc2nc(N(CCCN(C)C)C(=O)c3sc4ccccc4c3Cl)sc2c1	55*	1	-6	9	/	/
C/C=C/c1ccc([C@H]2[C@@H](CO)N(C(=O)NCCC)[C@@H]2CNC(=O)C2CCC2)cc1	/	/	/	/	12	/
CC(=O)NC[C@@H]1[C@@H](c2ccc(-c3cccnc3)cc2)[C@H](CO)N1C(=O)C1CCC1	/	/	/	/	-16	/
SMILES	Rtt109 HAT inh	PfHsp90 yeast 2	N-glyco inh	Arr AP2 block	PAX8 reporter	HIV Env fusion
CCOc1ccc(CCN2C(=S)N([C@@H](Cc3ccc(O)cc3)CN3CCC[C@@H]3CN3C(=S)NC[C@@H]3CC(C)C)C[C@@H]2Cc2ccc(O)cc2)cc1	/	/	-3	/	98*	67*
COc1ccc2c(c1OC)C(=O)OC2C1c2c(cc3c(c2OC)OCO3)CCN1C (stereo not drawn)	8	-2	1	6	6	11
O=C(Nc1c2c(nn1-c1ccccc1)CS(=O)(=O)C2)c1cc2ccccc2o1	3	5	1	22	7	6
CN1CCN(C(c2ccc(Br)cc2)c2cc(Cl)c3cccnc3c2O)CC1 (stereo not drawn)	2	107*	37*	-4	40	-13
C[C@H]1CN([C@@H](C)CO)C(=O)c2ccccc2-c2ccccc2CO[C@@H]1CN(C)C(=O)CCC(F)(F)F	/	/	/	/	-3	57*[16.7 µM]
COc1ccc(NC(=O)/C(C#N)=C\c2ccc(Br)o2)cc1	-7	-30	0	1	-63	-6
COc1ccc(C(CCNCc2ccc(N(C)C)cc2)c2ccccc2)cc1 (stereo not drawn)	2	-9	-6	-19	4	69*
O=C(c1cc([N+](=O)[O-])ccc1Cl)N1CCN(c2ccc(F)cc2)CC1	8	-59	-2	-2	8	2
CCOC(=O)c1cnc2ccccc2c1NCCO	13	1	3	5	/	/
Cc1ccc(S(=O)(=O)NCc2ccccc2)cc1C(=O)N1CCCCCCC1	0	29	-1	-6	4	66*
CC[C@]12c3[nH]c4ccc(Cl)cc4c3CCN1C(=O)[C@@H](CC(=O)NC/C=C(\C)CCC=C(C)C)C[C@@H]2C(=O)N1CCN(C(=O)C2CC2)CC1	-3	-10	-3	10	75*	11
Cc1ccc2[nH]c(C)c(/C=N/Nc3nc4ccccc4s3)c2c1	1	106*	-4	2	-101	-32
CN(CCc1cn[nH]c1)Cc1nc(C(c2ccccc2)c2ccccc2)no1	1	-13	-3	3	144*	-9
c1ccc(COc2cccc(-c3cc4nc(NCCOc5ccccc5)ccn4n3)c2)cc1	/	/	-2	/	15	23
COc1cc2nc(NC(=O)c3ccccc3)sc(=O)c2cc1OC	-12	9	41*	10	16	59*
Cn1nc(CC(=O)NCc2ccc(C(F)(F)F)cc2)c2ccccc2c1=O	-3	/	6	26	18	71*
CCCCNC(=O)/C(=C/c1ccccc1)NC(C)=O	2	-82	1	53	139*	-3

High-throughput results deposited in PubChem by several laboratories.
